Assay results as given in ChEMBL document CHEMBL1151775, “Inhibition of aquaporin 4 by antiepileptic drugs” (Bioorg Med Chem, 2009).

What was measured:
Assay type in all cases: cell-based
Oocyte [1] = test: Inhibition of human aquaporin 4 M23 isoform expressed in Xenopus laevis oocytes at 20 uM
Outline: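 Oocytes injected with 30 nL hAQP4b cRNA (0.1 µg/µL) or water sham, cultured 48 h at 18 C in MBS. Exposure to 20 µM compound (0.1% DMSO) for 2 h, then hypotonic challenge by dilution with buffer-free solution of matching inhibitor/DMSO. Oocyte area imaged each 60 s for 4 min, converted to volume. Osmotic permeability-based percent inhibition versus blank and sham; single-tail ANOVA, P < 0.05.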

[2] = (§1) Inhibition of human aquaporin 4 M23 isoform expressed in Xenopus laevis oocytes; conditions: oocyte
Outline: (§2)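 hAQP4b cRNA (0.1 µg/µL, 30 nL) or water (sham) injected into oocytes, kept 48 h at 18 C in MBS. Oocytes preincubated 2 h with ligand at 0.1, 1, 5, 10, 20 or 100 µM, 0.1% DMSO final, then diluted with buffer-free hypotonic solution. Swelling imaged every 60 s up to 4 min; n = 5 oocytes. Percent inhibition relative to blank and sham Pf fit sigmoidally for apparent IC50.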

Oocyte [3] = test: as §1; outline: as §2

NS(=O)(=O)Cc1noc2ccccc12 [ZONISAMIDE]
inhibition (Oocyte [1]): 48%
IC50 [2]: 3.3 µM
Imax (Oocyte [3]): 48%

O=C1NC(=O)C(c2ccccc2)(c2ccccc2)N1 [PHENYTOIN]
inhibition (Oocyte [1]): 58%
IC50 [2]: 9.8 µM
Imax (Oocyte [3]): 60%

Nc1nnc(-c2cccc(Cl)c2Cl)c(N)n1 [LAMOTRIGINE]
inhibition (Oocyte [1]): 54%
IC50 [2]: 8.1 µM
Imax (Oocyte [3]): 64%

CCCC(CCC)C(=O)O
inhibition (Oocyte [1]): 40%

CC1(C)O[C@@H]2[C@@H](CO[C@@]3(COS(N)(=O)=O)OC(C)(C)O[C@@H]23)O1 [TOPIRAMATE]
inhibition (Oocyte [1]): 67%
IC50 [2]: 10 µM
Imax (Oocyte [3]): 75%

NC(=O)N1c2ccccc2C2OC2c2ccccc21 (stereo not drawn)
inhibition (Oocyte [1]): 40%

NC(=O)N1c2ccccc2CC(=O)c2ccccc21
inhibition (Oocyte [1]): 33%

CC(=O)Nc1nnc(S(N)(=O)=O)s1 [ACETAZOLAMIDE]
inhibition (Oocyte [1]): 78%
IC50 [2]: 0.86 µM
Imax (Oocyte [3]): 86%
